# According to ChEMBL document CHEMBL1137660, “Molecular and biochemical characterization of the chromosome-encoded class A beta-lactamase BCL-1 from Bacillus clausii” (Antimicrob Agents Chemother, 2007):
# Legend:
# Assay type in all cases: functional
# Escherichia coli [1] = experiment: Antimicrobial activity against Escherichia coli DH10B carrying pJIM2246 expressing Bacillus clausii NR beta-lactamase BCL1 by agar-dilution technique; conditions: K-12 substr. DH10B
# Escherichia coli [2] = experiment: Antimicrobial activity against Escherichia coli DH10B by agar-dilution technique; conditions: K-12 substr. DH10B
# Summary of the method: (§1)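 MICs by agar dilution on Mueller-Hinton agar following CLSI recommendations. E. coli DH10B clone carries EcoRI-restricted B. clausii NR DNA in pJIM2246. BL21(DE3) carries blaBCL-1 in pET9a.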
# Escherichia coli [3] = experiment: Antimicrobial activity against Escherichia coli BL21(DE3) carrying pET9a expressing Bacillus clausii beta-lactamase BCL1 by agar-dilution technique
# Escherichia coli [4] = experiment: Antimicrobial activity against Escherichia coli BL21(DE3) by agar-dilution technique; summary of the method: as §1
# Shouchella clausii [5] = experiment: Antimicrobial activity against Bacillus clausii NR expressing beta-lactamase BCL1 by agar-dilution technique
# Shouchella clausii [6] = experiment: Antimicrobial activity against Bacillus clausii ATCC 21537 by agar-dilution technique
# Shouchella clausii [7] = experiment: Antimicrobial activity against Bacillus clausii NR expressing beta-lactamase BCL1 by agar-dilution technique in presence of beta-lactamase inhibitor clavulanic acid; summary of the method: as §1
# Shouchella clausii [8] = experiment: Antimicrobial activity against Bacillus clausii ATCC 21537 by agar-dilution technique in presence of beta-lactamase inhibitor clavulanic acid; summary of the method: as §1
# Escherichia coli [9] = experiment: Antimicrobial activity against Escherichia coli DH10B carrying pJIM2246 expressing Bacillus clausii NR beta-lactamase BCL1 by agar-dilution technique in presence of beta-lactamase inhibitor clavulanic acid; conditions: K-12 substr. DH10B; summary of the method: as §1
# Escherichia coli [10] = experiment: Antimicrobial activity against Escherichia coli DH10B by agar-dilution technique in presence of beta-lactamase inhibitor clavulanic acid; conditions: K-12 substr. DH10B; summary of the method: as §1
# Escherichia coli [11] = experiment: Antimicrobial activity against Escherichia coli BL21(DE3) carrying pET9a expressing Bacillus clausii beta-lactamase BCL1 by agar-dilution technique in presence of beta-lactamase inhibitor clavulanic acid; summary of the method: as §1
# Escherichia coli [12] = experiment: Antimicrobial activity against Escherichia coli BL21(DE3) by agar-dilution technique in presence of beta-lactamase inhibitor clavulanic acid; summary of the method: as §1
# Shouchella clausii [13] = experiment: Antimicrobial activity against Bacillus clausii NR expressing beta-lactamase BCL1 by agar-dilution technique in presence of beta-lactamase inhibitor Tazobactam; summary of the method: as §1
# Shouchella clausii [14] = experiment: Antimicrobial activity against Bacillus clausii ATCC 21537 by agar-dilution technique in presence of beta-lactamase inhibitor Tazobactam; summary of the method: as §1
# Escherichia coli [15] = experiment: Antimicrobial activity against Escherichia coli DH10B carrying pJIM2246 expressing Bacillus clausii NR beta-lactamase BCL1 by agar-dilution technique in presence of beta-lactamase inhibitor Tazobactam; conditions: K-12 substr. DH10B; summary of the method: as §1
# Escherichia coli [16] = experiment: Antimicrobial activity against Escherichia coli DH10B by agar-dilution technique in presence of beta-lactamase inhibitor Tazobactam; conditions: K-12 substr. DH10B; summary of the method: as §1
# Escherichia coli [17] = experiment: Antimicrobial activity against Escherichia coli BL21(DE3) carrying pET9a expressing Bacillus clausii beta-lactamase BCL1 by agar-dilution technique in presence of beta-lactamase inhibitor Tazobactam; summary of the method: as §1
# Escherichia coli [18] = experiment: Antimicrobial activity against Escherichia coli BL21(DE3) by agar-dilution technique in presence of beta-lactamase inhibitor Tazobactam; summary of the method: as §1
SMILES,MIC (Escherichia coli [1]) [µg/mL],MIC (Escherichia coli [2]) [µg/mL],MIC (Escherichia coli [3]) [µg/mL],MIC (Escherichia coli [4]) [µg/mL],MIC (Shouchella clausii [5]) [µg/mL],MIC (Shouchella clausii [6]) [µg/mL],other results
CO/N=C(\C(=O)N[C@@H]1C(=O)N2C(C(=O)O)=C(CSc3nc(=O)c(O)nn3C)CS[C@H]12)c1csc(N)n1 [CEFTRIAXONE],0.06,0.06,0.06,0.06,,,
CC(=O)OCC1=C(C(=O)O)N2C(=O)[C@@H](NC(=O)Cc3cccs3)[C@H]2SC1 [CEPHALOTHIN],64,4,16,1,8,8,
CO[C@@]1(NC(=O)Cc2cccs2)C(=O)N2C(C(=O)O)=C(COC(N)=O)CS[C@@H]21 [CEFOXITIN],16,8,2,0.5,32,16,
O=C(Cc1cccs1)N[C@@H]1C(=O)N2C(C(=O)[O-])=C(C[n+]3ccccc3)CS[C@H]12 [CEPHALORIDINE],0.12,0.12,0.06,0.06,,,
CO/N=C(\C(=O)N[C@@H]1C(=O)N2C(C(=O)O)=C(COC(C)=O)CS[C@H]12)c1csc(N)n1 [CEFOTAXIME],0.12,0.06,0.06,0.06,16,16,MIC (Shouchella clausii [7]): 16 µg/mL; MIC (Shouchella clausii [8]): 16 µg/mL; MIC (Escherichia coli [9]): 0.06 µg/mL; MIC (Escherichia coli [10]): 0.06 µg/mL; MIC (Escherichia coli [11]): 0.06 µg/mL; MIC (Escherichia coli [12]): 0.06 µg/mL
C[C@@H](O)[C@H]1C(=O)N2C(C(=O)O)=C(SCCNC=N)C[C@H]12 [IMIPENEM ANHYDROUS],,,,,0.25,,
CC1(C)S[C@@H]2[C@H](NC(=O)Cc3ccccc3)C(=O)N2[C@H]1C(=O)O [PENICILLIN G],,32,,2,0.5,0.5,
CO/N=C(\C(=O)N[C@@H]1C(=O)N2C(C(=O)[O-])=C(C[N+]3(C)CCCC3)CS[C@H]12)c1csc(N)n1,,,,0.06,,,
CC(C)(O/N=C(\C(=O)N[C@@H]1C(=O)N2C(C(=O)[O-])=C(C[n+]3ccccc3)CS[C@H]12)c1csc(N)n1)C(=O)O [CEFTAZIDIME],0.5,0.12,0.12,0.06,,,MIC (Escherichia coli [9]): 0.5 µg/mL; MIC (Escherichia coli [10]): 0.12 µg/mL; MIC (Escherichia coli [11]): 0.06 µg/mL; MIC (Escherichia coli [12]): 0.06 µg/mL
CO/N=C(\C(=O)N[C@@H]1C(=O)N2C(C(=O)[O-])=C(C[n+]3cccc4c3CCC4)CS[C@H]12)c1csc(N)n1 [CEFPIROME],0.12,0.06,0.5,0.06,,,MIC (Shouchella clausii [7]): 8 µg/mL; MIC (Shouchella clausii [8]): 8 µg/mL; MIC (Escherichia coli [9]): 0.06 µg/mL; MIC (Escherichia coli [10]): 0.06 µg/mL; MIC (Escherichia coli [11]): 0.06 µg/mL; MIC (Escherichia coli [12]): 0.06 µg/mL
CO[C@@]1(NC(=O)C(C(=O)O)c2ccc(O)cc2)C(=O)N2C(C(=O)O)=C(CSc3nnnn3C)CO[C@@H]21 (some centres not stated) [MOXALACTAM],0.25,0.25,0.25,0.25,64,0.25,
CC1(C)S[C@@H]2[C@H](NC(=O)[C@H](C(=O)O)c3ccsc3)C(=O)N2[C@H]1C(=O)O [TICARCILLIN],,8,,1,8,8,
CO/N=C(\C(=O)N[C@@H]1C(=O)N2C(C(=O)O)=C(COC(N)=O)CS[C@H]12)c1ccco1 [CEFUROXIME],16,8,2,0.5,,,
CCN1CCN(C(=O)N[C@@H](C(=O)N[C@@H]2C(=O)N3[C@@H]2SC(C)(C)[C@@H]3C(=O)O)c2ccccc2)C(=O)C1=O [PIPERACILLIN],8,4,32,1,16,16,MIC (Shouchella clausii [13]): 8 µg/mL; MIC (Shouchella clausii [14]): 8 µg/mL; MIC (Escherichia coli [15]): 2 µg/mL; MIC (Escherichia coli [16]): 4 µg/mL; MIC (Escherichia coli [17]): 0.5 µg/mL; MIC (Escherichia coli [18]): 0.5 µg/mL
CC1(C)S[C@@H]2[C@H](NC(=O)[C@H](N)c3ccc(O)cc3)C(=O)N2[C@H]1C(=O)O [AMOXICILLIN],,8,,1,0.5,1,MIC (Shouchella clausii [7]): 0.12 µg/mL; MIC (Shouchella clausii [8]; read-out: MIC): 120 µg/mL; MIC (Escherichia coli [9]): 32 µg/mL; MIC (Escherichia coli [10]): 4 µg/mL; MIC (Escherichia coli [11]): 2 µg/mL; MIC (Escherichia coli [12]): 1 µg/mL
